Measurements as given in ChEMBL document CHEMBL1156597, “Structure-activity relationship of kahalalide F synthetic analogues” (J Med Chem, 2008).

Legend:
[1] = Cytotoxicity against human IGROV-ET cells after 48 hrs by SRB assay; format: functional; conditions: for CC50: read-out: LC50 (the source's name)
In short: (§1)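 Cells grown in RPMI 1640 with 10% FBS and penicillin/streptomycin at 37 °C and 5% CO₂, trypsinized, then seeded at 5 × 10³/well. After 18 h drug-free attachment, samples in DMSO/EtOH/PBS (0.5:0.5:99) were added for 48 h continuous exposure. Cells were fixed with cold TCA (1 h, 4 °C) and stained with SRB (10 min). Tris-solubilized stain read at 490 nm. Triplicate wells, mean ± SD; GI₅₀ derived.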

[2] = system: HeLa; experiment: Cytotoxicity against human HeLa cells after 48 hrs by SRB assay; format: functional; conditions: for CC50: read-out: LC50 (the source's name); in short: as §1
[3] = system: LoVo; experiment: Cytotoxicity against human LoVo cells after 48 hrs by SRB assay; format: functional; conditions: for CC50: read-out: LC50 (the source's name)
[4] = Cytotoxicity against human HeLa-APL cells after 48 hrs by SRB assay; format: functional; in short: as §1
[5] = system: LoVo; experiment: Cytotoxicity against human doxorubicin resistant LoVo cells after 48 hrs by SRB assay; format: functional; conditions: for CC50: read-out: LC50 (the source's name); in short: as §1
[6] = system: A549; experiment: Cytotoxicity against human A549 cells after 48 hrs by SRB assay; format: functional, cell-based; conditions: Homo sapiens, A549, 48 h; in short: as §1
[7] = Cytotoxicity against human IGROV cells after 48 hrs by SRB assay; format: functional; conditions: for CC50: read-out: LC50 (the source's name); in short: as §1
[8] = system: DU-145; experiment: Cytotoxicity against human DU145 cells after 48 hrs by SRB assay; format: functional, cell-based; conditions: Homo sapiens, DU-145, 48 h; for CC50: read-out: LC50 (the source's name); in short: as §1
[9] = system: LNCaP; experiment: Cytotoxicity against human LNcaP cells after 48 hrs by SRB assay; format: functional; conditions: for CC50: read-out: LC50 (the source's name); in short: as §1
[10] = system: SK-MEL-28; experiment: Cytotoxicity against human SK-MEL-28 cells after 48 hrs by SRB assay; format: functional, cell-based; conditions: Homo sapiens, SK-MEL-28, 48 h; for CC50: read-out: LC50 (the source's name); in short: as §1
[11] = system: PANC-1; experiment: Cytotoxicity against human PANC1 cells after 48 hrs by SRB assay; format: functional; conditions: PANC-1, 48 h; for CC50: read-out: LC50 (the source's name); in short: as §1
[12] = system: HT-29; experiment: Cytotoxicity against human HT29 cells after 48 hrs by SRB assay; format: functional, cell-based; conditions: Homo sapiens, HT-29, 48 h; read-out: LC50 (the source's name); in short: as §1
[13] = system: K562; experiment: Cytotoxicity against human K562 cells after 48 hrs by SRB assay; format: functional; conditions: K562, 48 h; for CC50: read-out: LC50 (the source's name); in short: as §1
[14] = system: SK-BR-3; experiment: Cytotoxicity against human SKBR3 cells after 48 hrs by SRB assay; format: functional; conditions: SK-BR-3, 48 h; in short: as §1

Row | Structure (SMILES) | GI50 [1] | GI50 ([1]; read-out: GI50) | CC50 [1] | CC50 [2] | CC50 [3] | GI50 [4] | LC50 (concentration giving 50% net cell kill) [4] | TGI [4] | CC50 [5] | LC50 [6] | CC50 [7] | CC50 [8] | GI50 [9] | TGI [9] | CC50 [9] | GI50 ([10]; read-out: GI50) | CC50 [10] | CC50 [11] | CC50 [12] | CC50 [13] | further results
1 | C/C=C1\NC(=O)[C@H](Cc2ccccc2)NC(=O)[C@@H](C(C)C)NC(=O)[C@@H]([C@H](C)CC)NC(=O)[C@H](NC(=O)[C@H](NC(=O)[C@H](CCCN)NC(=O)[C@H]2CCCN2C(=O)[C@H](NC(=O)[C@@H](NC(=O)[C@@H](NC(=O)[C@H]2CCCN2C(=O)CCCC(C)C)[C@@H](C)O)C(C)C)C(C)C)[C@H](C)CC)[C@H](C)OC(=O)[C@H](C(C)C)NC1=O | 608 nM | 4700 nM | 426 nM | 1090 nM | 1500 nM | 1180 nM | 1010 nM | 1650 nM | 3270 nM | 1240 nM | 768 nM | 1160 nM | 1160 nM | 1110 nM | 1060 nM | 1050 nM | 1140 nM | 2820 nM | 1140 nM | 1800 nM | GI50 [5]: 3.51 µM; TGI [5]: 3.37 µM; TGI [10]: 1240 nM; GI50 [11]: 2750 nM; TGI [11]: 3.8 µM; GI50 [13]: 1310 nM; TGI [13]: 1530 nM
2 | C/C=C1\NC(=O)[C@H](Cc2ccccc2)NC(=O)[C@@H](C(C)C)NC(=O)[C@@H]([C@H](C)CC)NC(=O)[C@H](NC(=O)[C@H](NC(=O)[C@H](CCCN)NC(=O)[C@@H]2CC[C@H](c3ccccc3)N2C(=O)[C@H](NC(=O)[C@@H](NC(=O)[C@@H](NC(=O)[C@H](NC(=O)CC[C@@H](C)CC)C(C)C)[C@@H](C)O)C(C)C)C(C)C)[C@H](C)CC)[C@H](C)OC(=O)[C@H](C(C)C)NC1=O |  |  | 5220 nM | 1040 nM | 756 nM |  | 938 nM |  | 1780 nM | 6440 nM | 499 nM | 1360 nM |  |  | 1550 nM |  | 1540 nM | 1940 nM | 643 nM | 2080 nM | GI50 [3]: 7.33 µM; TGI [3]: 6.17 µM
3 | C/C=C1\NC(=O)[C@H](Cc2ccccc2)NC(=O)[C@@H](C(C)C)NC(=O)[C@@H]([C@H](C)CC)NC(=O)[C@H](NC(=O)[C@H](NC(=O)[C@H](CCCN)NC(=O)[C@H]2CCCN2C(=O)[C@H](NC(=O)[C@@H](NC(=O)[C@@H](NC(=O)[C@H](NC(=O)c2ccc(C(F)(F)F)cc2)C(C)C)[C@@H](C)O)C(C)C)C(C)C)[C@H](C)CC)[C@H](C)OC(=O)[C@H](C(C)C)NC1=O | 223 nM | 140 nM | 294 nM | 601 nM | 286 nM | 519 nM | 717 nM | 665 nM |  | 473 nM | 321 nM | 800 nM | 341 nM | 621 nM | 799 nM | 839 nM | 809 nM | 2430 nM | 76.5 nM | 2340 nM | GI50 [2]: 348 nM; TGI [2]: 526 nM; GI50 [3]: 0.253 µM; TGI [3]: 0.268 µM; TGI [14]: 289 nM; GI50 ([14]; read-out: GI50): 303 nM; CC50 ([14]; read-out: LC50 (the source's name)): 223 nM; GI50 [6]: 254 nM; GI50 ([6]; read-out: GI50): 202 nM; GI50 [7]: 236 nM; GI50 ([7]; read-out: GI50): 247 nM; GI50 [8]: 685 nM; GI50 ([8]; read-out: GI50): 310 nM; GI50 [10]: 823 nM; GI50 [11]: 1840 nM; TGI [11]: 2.26 µM
